From ChEMBL document CHEMBL4321820, “Identification and Optimization of Mechanism-Based Fluoroallylamine Inhibitors of Lysyl Oxidase-like 2/3” (J Med Chem, 2019) come the findings set out here.

One data set deals with T1, Lysyl oxidase homolog 2 (Homo sapiens, UniProt Q9Y4K0).
T1 sequence (Q9Y4K0 whole entry): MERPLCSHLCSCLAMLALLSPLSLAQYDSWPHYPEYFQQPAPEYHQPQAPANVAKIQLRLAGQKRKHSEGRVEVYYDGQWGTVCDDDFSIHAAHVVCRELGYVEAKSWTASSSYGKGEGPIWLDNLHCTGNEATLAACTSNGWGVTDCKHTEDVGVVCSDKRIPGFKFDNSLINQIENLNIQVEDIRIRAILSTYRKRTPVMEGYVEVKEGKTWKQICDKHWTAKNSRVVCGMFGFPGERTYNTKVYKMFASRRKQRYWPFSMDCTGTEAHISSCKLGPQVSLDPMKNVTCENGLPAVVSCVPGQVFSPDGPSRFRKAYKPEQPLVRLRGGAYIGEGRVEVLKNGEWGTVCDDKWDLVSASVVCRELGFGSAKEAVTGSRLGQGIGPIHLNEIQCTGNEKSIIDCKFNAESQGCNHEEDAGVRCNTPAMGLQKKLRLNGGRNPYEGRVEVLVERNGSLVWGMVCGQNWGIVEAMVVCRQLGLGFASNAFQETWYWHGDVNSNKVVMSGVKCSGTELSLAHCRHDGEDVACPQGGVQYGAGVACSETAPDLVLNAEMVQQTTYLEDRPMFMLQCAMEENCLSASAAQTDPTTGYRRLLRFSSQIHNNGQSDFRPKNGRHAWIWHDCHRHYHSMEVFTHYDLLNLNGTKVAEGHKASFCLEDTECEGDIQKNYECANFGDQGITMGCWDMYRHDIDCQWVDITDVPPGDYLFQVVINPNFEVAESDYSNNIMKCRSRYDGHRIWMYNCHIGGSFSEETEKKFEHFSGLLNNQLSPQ
In words: Inhibition of recombinant human C-terminal His-tagged […] (1-774 residues) expressed in mouse myeloma cells using putrescine as substrate preincubated with enzyme for 30 mins followed by substrate addition and measured every 2.5 mins for 30 mins by Amplex-Red oxidation assay. As to conditions: read-out: pIC50 (converted). In a few lines: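 LOXL2 enzyme preincubated with compound for 30 min at 37 °C, then Amplex Red (120 µM) / HRP (1.5 U/mL) mix containing 5 mM putrescine added. Buffer: 1.2 M urea, 50 mM sodium borate, pH 8.2. H2O2 fluorescence (ex 565/em 590) read every 2.5 min for 30 min at 37 °C; BAPN 100 µM as positive control; n≥2.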

The next data set has as its target T2, Protein-lysine 6-oxidase (Bos taurus, UniProt P33072).
T2 sequence (P33072 whole entry): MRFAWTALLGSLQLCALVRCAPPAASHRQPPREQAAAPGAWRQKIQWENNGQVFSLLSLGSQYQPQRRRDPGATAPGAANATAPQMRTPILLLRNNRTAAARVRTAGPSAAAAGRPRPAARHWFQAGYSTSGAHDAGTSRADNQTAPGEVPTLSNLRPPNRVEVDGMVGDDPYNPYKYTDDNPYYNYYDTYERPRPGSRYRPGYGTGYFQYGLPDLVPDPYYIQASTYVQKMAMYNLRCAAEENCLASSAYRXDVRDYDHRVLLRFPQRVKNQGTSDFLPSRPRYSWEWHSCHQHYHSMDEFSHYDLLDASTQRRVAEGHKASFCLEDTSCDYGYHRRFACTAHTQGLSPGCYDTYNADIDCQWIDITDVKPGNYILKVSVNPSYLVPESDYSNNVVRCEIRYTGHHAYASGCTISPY
The experiment in a line: Inhibition of LOX in bovine aorta using putrescine as substrate preincubated with enzyme for 30 mins followed by substrate addition and measured every 2.5 mins for 30 mins by Amplex-Red oxidation assay. The following applies: read-out: pIC50 (converted). It counts as tissue-based. The essentials: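 LOX extracted from calf aorta after PBS washing with 4 M urea/50 mM borate pH 8.2, concentrated on 10 kDa filters into 1.2 M urea/borate with protease inhibitors. Preincubated 30 min at 37 °C with compound, then Amplex Red/HRP with 10 mM putrescine; fluorescence read every 2.5 min for 30 min.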

In data set [1] the target is T3, Amine oxidase [copper-containing] 3 (Homo sapiens, UniProt Q16853).
T3 sequence (Q16853 whole entry): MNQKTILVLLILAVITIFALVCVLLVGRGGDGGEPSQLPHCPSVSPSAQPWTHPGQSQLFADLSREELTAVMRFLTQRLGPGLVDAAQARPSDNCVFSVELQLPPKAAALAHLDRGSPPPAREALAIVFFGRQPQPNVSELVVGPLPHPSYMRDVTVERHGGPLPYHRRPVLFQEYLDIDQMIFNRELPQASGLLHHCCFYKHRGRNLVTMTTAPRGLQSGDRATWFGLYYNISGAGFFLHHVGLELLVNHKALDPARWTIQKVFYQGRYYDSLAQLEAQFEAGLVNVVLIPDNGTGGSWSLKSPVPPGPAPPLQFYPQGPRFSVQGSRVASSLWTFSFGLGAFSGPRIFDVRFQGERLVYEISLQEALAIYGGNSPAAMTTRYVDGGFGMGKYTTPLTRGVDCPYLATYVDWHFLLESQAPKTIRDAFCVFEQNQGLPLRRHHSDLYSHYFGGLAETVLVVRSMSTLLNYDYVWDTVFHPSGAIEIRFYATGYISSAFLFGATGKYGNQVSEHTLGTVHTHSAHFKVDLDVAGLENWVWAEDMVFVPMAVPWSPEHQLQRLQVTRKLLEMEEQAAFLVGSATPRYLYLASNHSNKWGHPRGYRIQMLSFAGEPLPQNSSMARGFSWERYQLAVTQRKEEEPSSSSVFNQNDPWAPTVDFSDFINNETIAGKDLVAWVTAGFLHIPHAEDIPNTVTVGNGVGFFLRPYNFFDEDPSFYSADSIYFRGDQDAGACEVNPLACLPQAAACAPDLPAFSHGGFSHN
The experiment in a line: Substrate activity at recombinant human SSAO assessed as compound oxidation by measuring oxidative turnover at 30 uM measured for 40 mins by horseradish peroxidase-coupled amplex red reagent-based fluorometric assay relative to DMSO. In kind it is ADME. In a few lines:
(§1)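 Compound oxidation measured without substrate by peroxidase-coupled fluorometric read-out of resorufin formation over 40 min at 37 °C in HEPES buffer. Amplex Red 20 µM, HRP 4 U/ml, test compound at final 30 µM. Enzyme source was human recombinant SSAO or AOC4 from diluted dog serum. Benzylamine at 600 µM served as positive control. Signal is expressed relative to DMSO-only background, so a value near 1 means no turnover.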

Data set [2] can be described thus: Substrate activity at AOC4 in dog serum assessed as compound oxidation by measuring oxidative turnover at 30 uM measured for 40 mins by horseradish peroxidase-coupled amplex red reagent-based fluorometric assay relative to DMSO. In kind it is ADME, cell-free, Canis lupus familiaris. In a few lines:
as §1

For data set [3], the target named is T3, Amine oxidase [copper-containing] 3. In words: Inhibition of recombinant human SSAO using benzylamine as substrate preincubated with enzyme for 30 mins followed by substrate addition and measured every 2.5 mins for 30 mins by Amplex-Red oxidation assay. The following applies: read-out: pIC50 (converted).

As for `COc1ccc2c(c1)c(-c1cccc(S(=O)(=O)N(C)C)c1)c(C)n2C/C(F)=C/CN.Cl`, the IC50 on Lysyl oxidase homolog 2 is 79.4 nM; on Protein-lysine 6-oxidase, 1580 nM. Moreover, the results for the “fold change (FC)” value in data set [1] and in data set [2] were 4.6 and 1.6, respectively.

As to `C[C@H](NS(=O)(=O)c1ccc(OC/C(F)=C/CN)cc1)c1ccccc1`, the results for the IC50 (on Lysyl oxidase homolog 2; on Protein-lysine 6-oxidase; in data set [3]) were 316 nM, 398 nM and greater than 3160 nM, respectively.

For the molecule `CN(C)S(=O)(=O)c1cccc(-c2ccn(C/C(F)=C/CN)c2)c1.Cl`, the IC50 was 100 nM at Lysyl oxidase homolog 2 and 2000 nM on Protein-lysine 6-oxidase. Moreover, the “fold change (FC)” value in data set [1] was greater than 4.

Turning to `Cc1c(-c2cccc(S(=O)(=O)N(C)C)c2)c2cc(Cl)ccc2n1C/C(F)=C/CN.Cl`, the IC50 was 126 nM on Lysyl oxidase homolog 2 and 3160 nM on Protein-lysine 6-oxidase. Moreover, the “fold change (FC)” value in data set [1] was found to be 1.2; in data set [2], 1.1.

Consider `CN(C)S(=O)(=O)c1ccc(-c2cn(C/C(F)=C/CN)nn2)cc1.Cl`, for which the values for the IC50 on Lysyl oxidase homolog 2 and on Protein-lysine 6-oxidase were 126 nM and 794 nM, respectively. Further, the “fold change (FC)” value in data set [1] was greater than 4.

As for `Cc1c(-c2cccc(S(=O)(=O)N(C)C)c2)c2cccc(C(=O)N(C)C)c2n1C/C(F)=C/CN.Cl`, the IC50 at Lysyl oxidase homolog 2 is 3160 nM; on Protein-lysine 6-oxidase it was 20000 nM. Besides, the “fold change (FC)” value is 1.1 in data set [1] and 1.4 in data set [2].

As for `CC(C)(C)c1ccc(OCc2cn(C/C(F)=C/CN)nn2)cc1`, the IC50 was 794 nM on Lysyl oxidase homolog 2 and 501 nM at Protein-lysine 6-oxidase.

Take `Cc1c(-c2cccc(S(=O)(=O)N(C)C)c2)c2ccc(C(=O)N(C)C)cc2n1C/C(F)=C/CN.Cl`: the figures for the IC50 at Lysyl oxidase homolog 2 and at Protein-lysine 6-oxidase were 63.1 nM and 794 nM, respectively. Besides, the “fold change (FC)” value stood at 1 in data set [1] and 1.1 in data set [2].

For `Cc1c(-c2cccc(S(=O)(=O)N(C)C)c2)c2ccc(C(=O)O)cc2n1C/C(F)=C/CN.Cl`, the IC50 on Lysyl oxidase homolog 2 is 501 nM; on Protein-lysine 6-oxidase, 15800 nM. In addition, the results for the “fold change (FC)” value in data set [1] and in data set [2] were 1.1 and 1, respectively.

Consider `CS(=O)(=O)c1ccccc1OCc1cn(C/C(F)=C/CN)nn1`, for which the IC50 is 2000 nM on Lysyl oxidase homolog 2 and 3160 nM at Protein-lysine 6-oxidase.

Turning to `Cc1c(-c2cccc(S(=O)(=O)N(C)C)c2)c2cc(O)ccc2n1C/C(F)=C/CN.Cl`, the results for the IC50 on Lysyl oxidase homolog 2 and on Protein-lysine 6-oxidase were 50.1 nM and 1260 nM, respectively. Further, the “fold change (FC)” value in data set [1] turned out to be 1; in data set [2], 1.1.

As for `CN(C)S(=O)(=O)c1ccc(NCc2cn(C/C(F)=C/CN)nn2)cc1.Cl`, the IC50 is 20 nM on Lysyl oxidase homolog 2 and 501 nM at Protein-lysine 6-oxidase. In addition, the “fold change (FC)” value in data set [1] was greater than 4.

For the molecule `CN(C)C(=O)c1ccc(OCc2cn(C/C(F)=C/CN)nn2)cc1`, the IC50 was 794 nM at Lysyl oxidase homolog 2 and 3160 nM at Protein-lysine 6-oxidase.

For `CN(C)S(=O)(=O)c1ccc(-c2ccn(C/C(F)=C/CN)c2)cc1.Cl`, the IC50 was 251 nM on Lysyl oxidase homolog 2 and 794 nM at Protein-lysine 6-oxidase. For the same molecule, in data set [1], the “fold change (FC)” value is reported as greater than 4.

For `NC/C=C(\F)Cn1cc(COc2ccccc2)nn1`, the values for the IC50 at Lysyl oxidase homolog 2 and on Protein-lysine 6-oxidase were 316 nM and 501 nM, respectively.

In the case of `CN(C)S(=O)(=O)c1ccc(Cc2cn(C/C(F)=C/CN)nn2)cc1.Cl`, the IC50 was 12.6 nM at Lysyl oxidase homolog 2 and 631 nM on Protein-lysine 6-oxidase. Moreover, the “fold change (FC)” value in data set [1] is greater than 4.

On to `Cc1c(-c2cccc(S(=O)(=O)N(C)C)c2)c2cc(-c3nnn[nH]3)ccc2n1C/C(F)=C/CN.Cl`, for which the IC50 was 126 nM on Lysyl oxidase homolog 2 and 15800 nM on Protein-lysine 6-oxidase. For the same molecule, in data set [2], the “fold change (FC)” value turned out to be 1.

On to `Cc1c(-c2cccc(S(=O)(=O)N(C)C)c2)c2cc(NS(C)(=O)=O)ccc2n1C/C(F)=C/CN.Cl`, for which the results for the IC50 on Lysyl oxidase homolog 2 and on Protein-lysine 6-oxidase were 20 nM and 1000 nM, respectively. Further, the entries for the “fold change (FC)” value in data set [1] and in data set [2] were 1 and 1.5, respectively.

`C[C@H](NS(=O)(=O)c1ccc(OC/C(F)=C\CN)cc1)c1ccccc1`: the IC50 on Lysyl oxidase homolog 2 was 2510 nM; on Protein-lysine 6-oxidase, 2000 nM; in data set [3] it was 50.1 nM.

In the case of `CS(=O)(=O)c1cccc(OCc2cn(C/C(F)=C/CN)nn2)c1`, the IC50 is 794 nM at Lysyl oxidase homolog 2 and 1000 nM at Protein-lysine 6-oxidase.

As for `Cc1c(-c2cccc(S(=O)(=O)N(C)C)c2)c2cc(C(=O)N(C)C)ccc2n1C/C(F)=C/CN.Cl`, the IC50 at Lysyl oxidase homolog 2 was 25.1 nM; on Protein-lysine 6-oxidase, 1580 nM. Also, the “fold change (FC)” value in data set [1] was determined as 1.2; in data set [2], 1.

On to `Cc1c(-c2cccc(S(=O)(=O)N(C)C)c2)c2cc(S(C)(=O)=O)ccc2n1C/C(F)=C/CN.Cl`, for which the IC50 at Lysyl oxidase homolog 2 is 5.01 nM; at Protein-lysine 6-oxidase it was 398 nM. Moreover, the “fold change (FC)” value in data set [1] and in data set [2] was 1.3 throughout.

With `Cc1c(-c2ccc(S(=O)(=O)N(C)C)cc2)c2ccccc2n1C/C(F)=C/CN.Cl`, the IC50 is 794 nM at Lysyl oxidase homolog 2 and 3160 nM at Protein-lysine 6-oxidase. In addition, the “fold change (FC)” value in data set [1] is reported as 2.8.

For `CS(=O)(=O)c1ccc(OCc2cn(C/C(F)=C/CN)nn2)cc1`, the IC50 was 200 nM on Lysyl oxidase homolog 2 and 631 nM on Protein-lysine 6-oxidase.
